The record followed here is ChEMBL document CHEMBL1134905, “Thiourea-based gemfibrozil analogues as HDL-elevating agents” (2002).

Common to all, as to assay type: functional
For assay [1], the system named is Rattus norvegicus. As to the kind of experiment: In vivo biological activity against Apo A-I relative to gemfibrozil in male Sprague-Dawley rats. In outline: (§1)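 Compounds given in the diet to groups of six rats for 8 days, after a 7-day lead-in; dose expressed as mg/kg/day. At termination, rats anesthetized with CO2 and bled from the carotid artery, and serum separated. Values are % change or ratio versus gemfibrozil (set = 1), each relative to an untreated control group; significance P < 0.05.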

Assay [2] has as its system Rattus norvegicus. As to the kind of experiment: Percentage change in total triglycerides was determined in vivo in male Sprague-Dawley rats. In outline:
as §1

Assay [3] has as its system Rattus norvegicus. As to the kind of experiment: In vivo biological activity against HDL relative to gemfibrozil in male Sprague-Dawley rats. The method, boiled down: as §1
Assay [4] deals with Rattus norvegicus. As to the kind of experiment: Percentage change in total cholesterol was determined in vivo in male Sprague-Dawley rats. In outline: as §1
For assay [5], the system named is Rattus norvegicus. As to the kind of experiment: Dose administered for testing biological activity in vivo in male Sprague-Dawley rats. In outline:
as §1

As to `Cc1ccc(Cl)cc1/N=C(\S)NCC(C)(C)C(N)=O`, the Activity with Rattus norvegicus [1] worked out at 1.15; in the assay on Rattus norvegicus [3] it was 0.57. Besides, the Change in the assay with Rattus norvegicus [2] is reported as -49%; in the assay with Rattus norvegicus [4], -3%. In the assay on Rattus norvegicus [5], this molecule registered a Dose of 41 mg/kg/day.

Turning to `Cc1ccc(Cl)cc1/N=C(\S)NCCO`, the Activity in the assay with Rattus norvegicus [1] is reported as 1.06; in the assay on Rattus norvegicus [3] it was 0.61. Besides, the Change in the assay on Rattus norvegicus [2] was -56%; with Rattus norvegicus [4] it was 40%. For the same molecule, in the assay on Rattus norvegicus [5], the Dose turned out to be 52 mg/kg/day.

Regarding `Cc1ccc(Cl)cc1NC(=O)NCC(C)(C)C(=O)O`, the results for the Activity in the assay on Rattus norvegicus [1] and in the assay with Rattus norvegicus [3] were 0.32 and 0.36, respectively. Moreover, the Change is -21% with Rattus norvegicus [2] and 74% in the assay on Rattus norvegicus [4]. The molecule further came in with a Dose in the assay with Rattus norvegicus [5] of 73 mg/kg/day.

In the case of `Cc1ccc(C)c(N/C(S)=N/CC(C)(C)C(=O)O)c1`, the Activity with Rattus norvegicus [1] amounted to 0.93; in the assay with Rattus norvegicus [3], 0.54. Besides, the Change is 69% in the assay with Rattus norvegicus [2] and 73% in the assay with Rattus norvegicus [4]. The molecule further had a Dose with Rattus norvegicus [5] of 78 mg/kg/day.

On to `COc1ccc(Cl)cc1/N=C(\S)NCC(C)(C)C(=O)O`, for which the Activity came to 0.27 in the assay on Rattus norvegicus [1] and 0.62 in the assay with Rattus norvegicus [3]. For the same molecule, the Change in the assay on Rattus norvegicus [2] is -28%; with Rattus norvegicus [4], 9%. Further, the Dose in the assay on Rattus norvegicus [5] is 77 mg/kg/day.

`Cc1ccc(Cl)cc1/N=C(\S)N1CCCC(C)(C(=O)O)C1` (stereo not given): the Activity in the assay on Rattus norvegicus [1] is listed as -0.16; with Rattus norvegicus [3], 0.33. Moreover, the Change in the assay on Rattus norvegicus [2] is 15%; in the assay on Rattus norvegicus [4], 14%. In the assay on Rattus norvegicus [5], this molecule showed a Dose of 81 mg/kg/day.

Take `Cc1ccc(Cl)cc1/N=C(\S)NCC1(C(=O)O)CCC1`: the Activity in the assay on Rattus norvegicus [1] is given as 0.49; with Rattus norvegicus [3], 1.19. Moreover, the Change is listed as -39% in the assay with Rattus norvegicus [2] and 36% in the assay with Rattus norvegicus [4]. Also, the Dose in the assay on Rattus norvegicus [5] came out at 76 mg/kg/day.

As for `COC(=O)C(C)(C)C/N=C(\S)Nc1cc(Cl)ccc1C`, the values for the Activity with Rattus norvegicus [1] and in the assay on Rattus norvegicus [3] were 1.81 and 0.93, respectively. Also, the Change with Rattus norvegicus [2] and with Rattus norvegicus [4] was -12% throughout. In addition, the Dose with Rattus norvegicus [5] is 74 mg/kg/day.

Regarding `Cc1ccc(Cl)cc1/N=C(\S)NCC1(C(=O)O)CCCC1`, the Activity with Rattus norvegicus [1] stood at 0.55; in the assay on Rattus norvegicus [3], 1.09. Also, the Change is -61% with Rattus norvegicus [2] and 41% in the assay with Rattus norvegicus [4]. Moreover, in the assay with Rattus norvegicus [5], the Dose came out at 67 mg/kg/day.

Consider `Cc1ccc(Cl)cc1/N=C(\S)NCC1(C(=O)O)CCCCC1`, for which the Activity in the assay on Rattus norvegicus [1] is given as 0.32; in the assay on Rattus norvegicus [3] it was 0.73. Further, the Change in the assay on Rattus norvegicus [2] is given as -54%; in the assay on Rattus norvegicus [4], 21%. The molecule further had a Dose in the assay on Rattus norvegicus [5] of 88 mg/kg/day.

As for `Cc1ccc(C)c(OCCCC(C)(C)C(=O)O)c1` [GEMFIBROZIL], the Activity in the assay with Rattus norvegicus [1] and in the assay on Rattus norvegicus [3] was 1 throughout. Also, the Change with Rattus norvegicus [2] was -43%; in the assay on Rattus norvegicus [4], -23%. In the assay on Rattus norvegicus [5], this molecule came in with a Dose of 46 mg/kg/day.
